This is an account of results in ChEMBL document CHEMBL3244208, “Quantitative structure-activity relationships for 5-substituted 8-hydroxyquinolines as inhibitors of dental plaque” (J Med Chem, 1977).

By MIC is commonly meant the least concentration at which growth counts as inhibited. The pKa is the pH at which an ionisable group is half protonated. By logP is commonly meant a log measure of how a compound divides between an organic and an aqueous phase. The low end stands for lower lipophilicity, the high end for higher lipophilicity.

One data set concerns Streptococcus mutans. The data set is described as follows: Antibacterial activity against Streptococcus mutans No.6715 assessed as inhibition of bacterial growth after 24 to 48 hrs by spectrophotometric analysis. To be noted: for MIC: Streptococcus mutans, No.6715. The class given is functional. In outline:
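S. mutans No. 6715, pure plaque-forming strain; media inoculated with 0.20 ml of a 24-h culture. Incubated anaerobically at 37 °C. Growth was read spectrophotometrically (% T) at 24 and 48 h. Dilution series run in sets of five tubes. MIC (molar) was taken as the lowest drug level whose tubes read above 60% T at 24 h.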

A short description of data set [1]: Ionization constant, pKa of 8-hydroxyl group of the compound at 1 mM by potentiometric analysis. The class given is physicochemical. In outline:
(§1)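 Potentiometric titration of 10⁻³ M test solutions in ethanol (95%)–water mixtures of varying proportion, 100 ml per titration, at 25 ± 0.1 °C under nitrogen with stirring. Titrant added in 0.25-ml aliquots, with stirring and gas stopped for each pH reading. Acidic function titrated with 0.02 N KOH, basic function with 0.02 N HCl. Boiled distilled, deionized water used for dilutions.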

Data set [2] is described as follows: Ionization constant, pKa of quinoline nitrogen group of the compound at 1 mM by potentiometric analysis. Format: physicochemical. In outline:
as §1

The nature of data set [3]: 1-Octanol-water partition coefficient, log P of the compound by spectrophotometer analysis corrected for ionization. Format: physicochemical. In outline:
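Octanol-water log P was measured by the shake-flask method: UV-spectrophotometric assay of one phase, the other by difference, at least triplicate runs with different sample amounts, averaged. The measured log P was then corrected for ionization.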

Data set [4] is described as follows: 1-Octanol-water partition coefficient, log P of the compound by spectrophotometer analysis. Format: physicochemical. Summed up: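 Shake-flask partition between 1-octanol and water. Phase-volume ratio and sample amount set so that test-layer absorbance after partitioning fell between 0.2 and 0.9 in a 1-cm cell. The solute was measured by UV spectrophotometry in one layer only, and the other layer was obtained by difference. P = C_octanol/C_water. At least triplicate runs with different sample amounts, log P averaged.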

Data set [5] is described as follows: Ionization constant, pKa of substituent at 5th position of the compound at 1 mM by potentiometric analysis. Format: physicochemical. In outline: as §1

As to `Cl.Oc1cccc2cccnc12`, in the data set on Streptococcus mutans, the “log(1/MIC)” value was -0.301 and the MIC came to 2 µM.

Turning to `Oc1cccc2cccnc12` [OXYQUINOLINE], the figures for the pKa at 1000 µM in data set [1] and in data set [2] were 9.64 and 5.14, respectively. In data set [3], this compound yielded a log partition coefficient (logP) of 1.95.

In the case of `CCN(CC)Cc1ccc(O)c2ncccc12`, the logP is 1.41 in data set [4] and 4.41 in data set [3]. Further, the values for the pKa at 1000 µM in data set [1], in data set [2] and in data set [5] were 9.19, 4.48 and 9.32, respectively.

As for `Cl.O=Cc1ccc(O)c2ncccc12`, in the data set on Streptococcus mutans, the “log(1/MIC)” value is reported as -0.778 and the MIC came out at 6 µM.

For `Cl.N#CCc1ccc(O)c2ncccc12`, in the data set on Streptococcus mutans, the “log(1/MIC)” value was -1.778 and the MIC came out at 60 µM.

As for `CN(C)Cc1ccc(O)c2ncccc12.Cl`, in the data set with Streptococcus mutans, the “log(1/MIC)” value is reported as -1.602 and the MIC was 40 µM.

Consider `CCN(CC)Cc1ccc(O)c2ncccc12.Cl`, for which, in the data set on Streptococcus mutans, the “log(1/MIC)” value was -1.602 and the MIC came out at 40 µM.

`CCOC(=O)Cc1ccc(O)c2ncccc12.Cl`: in the data set with Streptococcus mutans, the “log(1/MIC)” value was -2.903 and the MIC is 800 µM.

With `CCOC(=O)Cc1ccc(O)c2ncccc12`, the pKa at 1000 µM in data set [1] was found to be 9.4; in data set [2], 4.72. Moreover, the logP in data set [3] is 2.27.

As to `Cl.Oc1ccc(I)c2cccnc12`, in the data set with Streptococcus mutans, the “log(1/MIC)” value was -0.602 and the MIC came out at 4 µM.

Regarding `Cl.Oc1ccc(Cl)c2cccnc12`, in the data set on Streptococcus mutans, the “log(1/MIC)” value was -0.301 and the MIC is 2 µM.

On to `Oc1ccc(Cl)c2cccnc12` [CLOXYQUIN], for which the lipophilicity (logP) was 2.91 in data set [4] and 2.94 in data set [3]. Further, the pKa at 1000 µM was found to be 8.7 in data set [1] and 3.8 in data set [2].

Turning to `CN(C)Cc1ccc(O)c2ncccc12`, the logP in data set [4] came out at 1.06; in data set [3] it was 2.37. For the same compound, the pKa at 1000 µM in data set [1] was 9.46; in data set [2], 4.47; in data set [5], 8.66.

As to `Cl.O=[N+]([O-])c1ccc(O)c2ncccc12`, in the data set with Streptococcus mutans, the “log(1/MIC)” value is on record as -1.903 and the MIC amounted to 80 µM.

Take `Cc1ccc(O)c2ncccc12.Cl`: in the data set with Streptococcus mutans, the “log(1/MIC)” value is given as -1.301 and the MIC was determined as 20 µM.

Regarding `Cc1ccc(O)c2ncccc12` [TILIQUINOL], the logP in data set [4] and in data set [3] was 2.38 throughout. Further, the pKa at 1000 µM in data set [1] came to 9.92; in data set [2] it was 5.25.

`O=Cc1ccc(O)c2ncccc12`: the pKa at 1000 µM in data set [1] is 7.01; in data set [2] it was 4.42. In data set [3], this compound yielded a logP of 2.07.

In the case of `Cl.OCc1ccc(O)c2ncccc12`, in the data set with Streptococcus mutans, the “log(1/MIC)” value is listed as -2 and the MIC stood at 100 µM.

For the compound `CC(=O)c1ccc(O)c2ncccc12`, the pKa at 1000 µM was determined as 7.62 in data set [1] and 4.07 in data set [2]. Further, the logP in data set [3] stood at 1.96.

Regarding `CC(=O)c1ccc(O)c2ncccc12.Cl`, in the data set on Streptococcus mutans, the “log(1/MIC)” value is -0.602 and the MIC is 4 µM.

In the case of `COC(=O)Cc1ccc(O)c2ncccc12`, the pKa at 1000 µM in data set [1] was 9.46; in data set [2] it was 4.72.

For `COc1ccc(O)c2ncccc12`, the logP in data set [4] and in data set [3] was 2.1 throughout. For the same compound, the pKa at 1000 µM in data set [1] amounted to 9.96; in data set [2], 4.84.

Regarding `N#CCc1ccc(O)c2ncccc12`, the pKa at 1000 µM turned out to be 9.25 in data set [1] and 4.3 in data set [2]. Moreover, the logP in data set [3] amounted to 1.82.

As to `COc1ccc(O)c2ncccc12.Cl`, in the data set on Streptococcus mutans, the “log(1/MIC)” value is given as -1.602 and the MIC turned out to be 40 µM.

As for `COC(=O)Cc1ccc(O)c2ncccc12.Cl`, in the data set with Streptococcus mutans, the “log(1/MIC)” value is on record as -2.903 and the MIC was 800 µM.

`O=[N+]([O-])c1ccc(O)c2ncccc12` [NITROXOLINE]: the results for the logP in data set [4] and in data set [3] were -1.17 and 0.11, respectively. Also, the pKa at 1000 µM in data set [1] is 5.97; in data set [2] it was 3.68.

Take `OCc1ccc(O)c2ncccc12`: the logP in data set [4] and in data set [3] was 1 throughout. Besides, the pKa at 1000 µM is 9.53 in data set [1] and 4.93 in data set [2].

As for `Oc1ccc(I)c2cccnc12`, the pKa at 1000 µM in data set [1] was 8.31; in data set [2], 4.43. In data set [3], the logP stood at 3.29.
